Measured values: ChEMBL document CHEMBL1132144, “Synthesis of 9-O-substituted derivatives of 9-hydroxy-5, 6-dimethyl-6H-pyrido[4,3-b]carbazole-1-carboxylic acid (2-(dimethylamino)ethyl)amide and their 10- and 11-methyl analogues with improved antitumor activity” (J Med Chem, 1999)
Several values for one entry are separate records, joined by “and”; a condition that tells them apart may be missing. Equal values may be shown once.

Assays:
[1] = test system: Mus musculus; experiment: Percent median survival time of mice injected with P388 leukemia, at a intravenous compound dose of 80 mg/kg
[2] = test system: Mus musculus; experiment: Percent median survival time of mice injected with B16 melanoma, at a intraperitoneal compound dose of 10 mg/kg
[3] = test system: Mus musculus; experiment: Long-term survivors among 21 mice infected with P388 leukemia, scored on day 60 at 160-320 mg/kg dose on day 1; type: functional
Outline: (§1)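 B6D2F1 mice in groups of 6–7 were inoculated ip on day 0 with 10^6 P388 cells. Dihydrochloride salts were dissolved in water and given iv on day 1 or on days 1, 5 and 9. Doses ranged from a low nontoxic dose to a toxic one. Long-term survivors were counted at day 60.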

[4] = test system: L1210; experiment: Inhibition of murine L1210 leukemia cell proliferation measured by the MTT assay; type: functional, cell-based; conditions: Mus musculus
Outline: (§2)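 Murine L1210 leukemia and B16 melanoma cells were grown in RPMI 1640 with 10% fetal calf serum, 2 mM L-glutamine, penicillin/streptomycin and 10 mM HEPES (pH 7.4). Cells were exposed to nine serial drug dilutions in triplicate for about four doubling times (L1210 48 h, B16 96 h), then read by microculture tetrazolium (MTT) assay. IC50 is the concentration halving optical density versus untreated controls, averaged over ≥2 independent experiments.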

[5] = test system: B16; experiment: Inhibition of murine B16 melanoma cell proliferation measured by the MTT assay; type: functional, cell-based; conditions: Mus musculus
Outline: as §2

[6] = test system: Mus musculus; experiment: Long-term survivors among 21 mice infected with B16 melanoma, scored on day 90 at 10 mg/kg dose on days 1-9
[7] = test system: Mus musculus; experiment: Percent median survival time of mice injected with P388 leukemia, at a subcutaneous compound dose of 160-320 mg/kg; type: functional
[8] = test system: Mus musculus; experiment: Long-term survivors among 12 mice infected with P388 leukemia, scored on day 60 at 80 mg/kg dose on day 1, 5, 9; type: functional
Outline: as §1

[9] = test system: Mus musculus; experiment: Long-term survivors among 14 mice infected with B16 melanoma, scored on day 90 at 5 mg/kg dose; type: functional
Outline: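 B6D2F1 mice were inoculated ip on day 0 with B16 tumor brei (1 g tumor in 10 mL 0.9% NaCl). Compounds were given ip daily on days 1–9. Long-term survivors were scored at day 90.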

[10] = test system: Mus musculus; experiment: Percent median survival time of mice injected with B16 melanoma, at a intraperitoneal compound dose of 5 mg/kg
[11] = test system: Mus musculus; experiment: Long-term survivors among 12 mice infected with P388 leukemia, scored on day 60 at 80 mg/kg dose on day 1; type: functional
Outline: as §1

[12] = test system: Mus musculus; experiment: Percent median survival time of mice injected with P388 leukemia, at a intravenous compound dose of 80 mg/kg on day1,5,9
[13] = test system: Mus musculus; experiment: Percent median survival time of mice injected with P388 leukemia, at a intravenous compound dose of 80 mg/kg on day1
[14] = test system: Mus musculus; experiment: Long-term survivors among 13 mice infected with P388 leukemia, scored on day 60 at 80 mg/kg dose on day 1; type: functional
Outline: as §1

[15] = test system: Mus musculus; experiment: Long-term survivors among 13 mice infected with B16 melanoma, scored on day 90 at 10 mg/kg dose on days 1-9
[16] = test system: Mus musculus; experiment: Percent median survival time of mice injected with P388 leukemia, at a subcutaneous compound dose of 40 mg/kg; type: functional
[17] = test system: Mus musculus; experiment: Long-term survivors among 6 mice infected with P388 leukemia, scored on day 60 at 5 mg/kg dose; type: functional
Outline: as §1

[18] = test system: Mus musculus; experiment: Long-term survivors among 6 mice infected with P388 leukemia, scored on day 60 at 10 mg/kg dose; type: functional
Outline: as §1

[19] = test system: Mus musculus; experiment: Percent median survival time of mice intraperitoneally injected with P388 leukemia was determined from tested at 5 mg/kg at day1,5,9 dose to that of control; type: functional; conditions: route intraperitoneal
Outline: (§3)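 P388 leukemia in B6D2F1 mice (groups of 6–7), 10^6 cells inoculated ip on day 0. Dihydrochloride salts were dissolved in water and given iv on day 1 or on days 1, 5, 9. Three doses were tested, then five if active. %T/C = median survival treated/control × 100, reported at the optimal dose (no toxic death, weight loss <20%), from one or two representative experiments.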

[20] = test system: Mus musculus; experiment: Percent median survival time of mice injected with B16 melanoma, at a intraperitoneal compound dose of 20 mg/kg
[21] = test system: Mus musculus; experiment: Percent median survival time of mice intraperitoneally injected with P388 leukemia was determined from tested at 10 mg/kg at day1 dose to that of control; type: functional
Outline: as §3

[22] = test system: Mus musculus; experiment: Long-term survivors among 7 mice infected with B16 melanoma, scored on day 90 at 240 mg/kg dose on day 1; type: functional
[23] = test system: Mus musculus; experiment: Long-term survivors among 7 mice infected with P388 leukemia, scored on day 60 at 240 mg/kg dose on day 1; type: functional
Outline: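 B6D2F1 mice in groups of 6–7 received 10^6 P388 cells ip on day 0. Dihydrochloride salts dissolved in water were injected iv on day 1 or on days 1, 5 and 9, at three doses and then five. Read-outs were % T/C (median survival treated/control × 100) and long-term survivors on day 60, both at the optimal dose (no toxic death, weight loss <20%).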

[24] = test system: Mus musculus; experiment: Percent median survival time of mice injected with B16 melanoma at 80 mg/Kg subcutaneous dose; not tested; type: functional
[25] = test system: Mus musculus; experiment: Percent median survival time of mice injected with P388 leukemia at 160 mg/Kg dose; not tested; type: functional
[26] = test system: Mus musculus; experiment: Percent median survival time of mice injected with P388 leukemia at 240 mg/Kg dose; not tested; type: functional
[27] = test system: Mus musculus; experiment: Percent median survival time of mice injected with P388 leukemia, at a intravenous compound dose of 40 mg/kg
[28] = organism: Mus musculus; experiment: Long-term survivors among 14 mice infected with B16 melanoma, scored on day 90 at optimal dose on days 1-9
[29] = test system: Mus musculus; experiment: Long-term survivors among 14 mice infected with P388 leukemia, scored on day 60 at 40 mg/kg dose on day 1; type: functional
Outline: as §1

[30] = test system: Mus musculus; experiment: Percent median survival time of mice injected with P388 leukemia, at a subcutaneous compound dose of 20 mg/kg; type: functional
[31] = test system: Mus musculus; experiment: Percent median survival time of mice injected with B16 melanoma, at a intraperitoneal compound dose of 2.5-5 mg/kg

In the case of `Cc1c2ccnc(C(=O)NCCN(C)C)c2cc2c3cc(OC(=O)CCCC(=O)O)ccc3n(C)c12`, the T/C [1] is reported as >582%, the T/C [2] is reported as 196% and the LTS [3] is reported as 4. For the same compound, the IC50 [4] was 19.7 nM, the IC50 [5] was 14.8 nM and the LTS [6] was 2. The T/C [7] was >590%.
`Cc1c2ccnc(C(=O)NCCN(C)C)c2cc2c3cc(O)ccc3n(C)c12` gave an LTS [8] of 7, an LTS [9] of 0 and a T/C [10] of 174%. For the same compound, the IC50 [4] was 13.1 nM, the IC50 [5] was 5.4 nM and the LTS [11] was 0. The T/C [12] was >541% and the T/C [13] was 227%.
Compound `Cc1c2ccnc(C(=O)NCCN(C)C)c2cc2c3cc(OC(=O)c4cccnc4)ccc3n(C)c12` has a T/C [2] of 190%, an LTS [14] of 0 and an LTS [15] of 0. For the same compound, the IC50 [4] was 74.5 nM, the T/C [16] was 199% and 283% and the IC50 [5] was 2.3 nM.
For `Cc1c2ccnc(C(=O)NCCN(C)C)c2cc2c3cc(OC(=O)N(C)c4ccccc4)ccc3n(C)c12`, the LTS [17] was 0, the LTS [18] was 0 and the IC50 [4] was 1170 nM. The T/C [19] was 106%, the IC50 [5] was 1370 nM and the T/C [20] was 101%. For the same compound, the T/C [21] was 100%.
Compound `Cc1c2ccnc(C(=O)NCCN(C)C)c2cc2c3cc(OC(=O)NCCC(=O)O)ccc3n(C)c12` has an LTS [22] of 0, an IC50 [4] of 654 nM and an LTS [23] of 0. The IC50 [5] was 78.7 nM, the T/C [24] was 138% and the T/C [25] was 109%. It also gave a T/C [26] of 109%.
`Cc1c2c(C(=O)NCCN(C)C)nccc2c(C)c2c1c1cc(OC(=O)CCCCC(=O)O)ccc1n2C` was tested, and the T/C [27] was >600%, the IC50 [4] was 45.9 nM and the IC50 [5] was 6.3 nM. The LTS [28] was 4, the LTS [29] was 11 and the T/C [30] was >600%. It also gave a T/C [31] of 361%.
